The target in data set [1] is Histamine H3 receptor (Homo sapiens, UniProt Q9Y5N1). Briefly: Displacement of [3H]-N-alpha-methylhistamine from human recombinant histamine H3 receptor after 30 mins by scintillation counting.
Data set [2] concerns the target Histamine H3 receptor (Mus musculus, UniProt P58406). Kind of data set: Displacement of [3H]-N-alpha-methylhistamine from mouse recombinant histamine H3 receptor after 30 mins by scintillation counting.
Data set [3] is described as follows: AUC (0 to 6 hrs) in rat at 10 mg/kg, po. In kind it is ADME, organism-based. Also on record: time < 6 hr, dose 10 mg/kg, route oral. The note with it: plasma.
The test system of data set [4] is Mus musculus. Kind of data set: Antihyperglycemic activity in po dosed STZ-induced type 2 diabetic model of ICR mouse assessed as reduction of HbA1c level administered qd for 12 days. In kind it is functional, organism-based. The procedure, abridged: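 STZ diet-induced obese type 2 diabetic mice were dosed orally once daily for 12 days at 10 and 30 mg/kg. The end point was change in glycated hemoglobin (HbA1c), compared with vehicle (0) controls.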

The target of data set [5] is T1, Cytochrome P450 2C9 (Homo sapiens, UniProt P11712). Briefly: Inhibition of CYP2C9 under preincubation conditions. The data set is classed as ADME. As to conditions: read-out: INH.
T1 sequence (P11712 whole entry): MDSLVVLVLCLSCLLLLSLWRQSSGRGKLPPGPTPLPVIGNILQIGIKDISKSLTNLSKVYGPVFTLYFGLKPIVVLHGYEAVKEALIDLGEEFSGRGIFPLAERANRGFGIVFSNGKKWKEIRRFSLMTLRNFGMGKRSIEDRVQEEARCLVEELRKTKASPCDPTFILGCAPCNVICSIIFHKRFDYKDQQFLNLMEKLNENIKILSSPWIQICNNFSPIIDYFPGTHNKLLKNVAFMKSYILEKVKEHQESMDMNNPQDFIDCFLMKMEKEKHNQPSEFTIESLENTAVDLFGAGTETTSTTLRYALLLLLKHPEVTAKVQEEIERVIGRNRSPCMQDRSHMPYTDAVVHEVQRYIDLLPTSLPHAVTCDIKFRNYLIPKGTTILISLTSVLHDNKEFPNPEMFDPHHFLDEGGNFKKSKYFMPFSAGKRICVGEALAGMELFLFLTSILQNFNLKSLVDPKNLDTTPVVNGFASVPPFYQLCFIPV
In data set [6] the test system is Mus musculus. Kind of data set: Ex vivo receptor occupancy of histamine H3 receptor in ICR mouse brain cortex using [3H]- N-alpha-Methylhistamine at 30 mg/kg, po after 30 mins by scintillation counting. In kind it is functional.
For data set [7], the target named is T1, Cytochrome P450 2C9. Briefly: Inhibition of CYP2C9 under co-incubation conditions. The note with it: read-out: INH. The data set is classed as ADME.
For a further data set, the target named is hERG (KCNH2) (Homo sapiens, UniProt Q12809). Briefly: Inhibition of human ERG at 10 uM by high-throughput rubidium efflux assay.
hERG (KCNH2), sequence (Q12809 whole entry): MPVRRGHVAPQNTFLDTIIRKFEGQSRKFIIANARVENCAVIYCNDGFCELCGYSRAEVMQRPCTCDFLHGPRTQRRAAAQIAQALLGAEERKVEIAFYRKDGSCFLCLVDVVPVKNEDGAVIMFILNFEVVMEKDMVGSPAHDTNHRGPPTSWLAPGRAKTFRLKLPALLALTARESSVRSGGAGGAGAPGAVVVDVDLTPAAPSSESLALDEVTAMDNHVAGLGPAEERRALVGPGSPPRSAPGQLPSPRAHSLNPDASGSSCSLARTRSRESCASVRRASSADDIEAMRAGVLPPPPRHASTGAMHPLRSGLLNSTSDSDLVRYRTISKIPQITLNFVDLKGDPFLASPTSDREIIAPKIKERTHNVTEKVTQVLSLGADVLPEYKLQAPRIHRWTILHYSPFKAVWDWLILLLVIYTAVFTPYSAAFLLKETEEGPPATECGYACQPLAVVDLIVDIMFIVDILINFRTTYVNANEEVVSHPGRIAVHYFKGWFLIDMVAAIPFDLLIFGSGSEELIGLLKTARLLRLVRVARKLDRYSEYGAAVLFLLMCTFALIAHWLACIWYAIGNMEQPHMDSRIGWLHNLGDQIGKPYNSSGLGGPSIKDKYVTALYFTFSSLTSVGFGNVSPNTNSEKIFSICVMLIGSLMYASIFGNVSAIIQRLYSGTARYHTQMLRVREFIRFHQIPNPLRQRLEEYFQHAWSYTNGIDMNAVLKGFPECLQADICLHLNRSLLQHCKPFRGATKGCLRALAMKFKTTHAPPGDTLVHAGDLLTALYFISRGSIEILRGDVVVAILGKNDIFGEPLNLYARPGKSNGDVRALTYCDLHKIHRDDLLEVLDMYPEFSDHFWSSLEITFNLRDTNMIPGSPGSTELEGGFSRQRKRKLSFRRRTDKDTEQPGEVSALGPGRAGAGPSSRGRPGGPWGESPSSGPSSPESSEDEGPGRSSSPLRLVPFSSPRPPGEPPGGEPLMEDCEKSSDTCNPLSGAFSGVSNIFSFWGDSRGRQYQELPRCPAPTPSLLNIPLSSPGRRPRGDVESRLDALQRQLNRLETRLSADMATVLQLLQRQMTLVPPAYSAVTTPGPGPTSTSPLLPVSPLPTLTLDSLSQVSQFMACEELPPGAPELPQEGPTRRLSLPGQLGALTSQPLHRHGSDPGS
For data set [8], the target named is T2, Cytochrome P450 3A4 (Homo sapiens, UniProt P08684). Kind of data set: Inhibition of CYP3A4 under co-incubation conditions. The note with it: read-out: INH. In kind it is ADME.
T2 sequence (P08684 whole entry): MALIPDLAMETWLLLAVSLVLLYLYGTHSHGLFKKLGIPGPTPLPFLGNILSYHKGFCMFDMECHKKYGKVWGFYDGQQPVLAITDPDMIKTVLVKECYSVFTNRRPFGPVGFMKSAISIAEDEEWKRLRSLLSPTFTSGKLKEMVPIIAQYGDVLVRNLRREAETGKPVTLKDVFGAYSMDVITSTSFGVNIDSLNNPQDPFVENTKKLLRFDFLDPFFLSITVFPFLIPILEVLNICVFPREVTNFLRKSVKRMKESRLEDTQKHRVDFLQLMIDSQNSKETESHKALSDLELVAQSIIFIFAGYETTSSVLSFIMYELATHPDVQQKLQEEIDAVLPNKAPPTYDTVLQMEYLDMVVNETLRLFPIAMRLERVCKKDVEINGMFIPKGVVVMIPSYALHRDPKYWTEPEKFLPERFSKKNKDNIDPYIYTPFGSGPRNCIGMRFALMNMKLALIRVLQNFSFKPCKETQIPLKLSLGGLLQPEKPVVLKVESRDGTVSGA
For data set [9], the target named is T2, Cytochrome P450 3A4. Briefly: Inhibition of CYP3A4 under preincubation conditions. In kind it is ADME. The note with it: read-out: INH.
Data set [10] in a line: Cmax in ICR mouse plasma at 30 mg/kg, po after 4 hrs. In kind it is ADME, organism-based. The arrangement: dose 30 mg/kg, route oral. The method in brief:
(§1)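 ICR mice were given a single 30 mg/kg oral dose. Total brain and plasma concentrations were measured 4 h later, and the brain/plasma ratio was taken from these levels.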

Data set [11] deals with T3, Cytochrome P450 2D6 (Homo sapiens, UniProt P10635). Briefly: Inhibition of CYP2D6 under preincubation conditions. In kind it is ADME.
T3 sequence (P10635 whole entry): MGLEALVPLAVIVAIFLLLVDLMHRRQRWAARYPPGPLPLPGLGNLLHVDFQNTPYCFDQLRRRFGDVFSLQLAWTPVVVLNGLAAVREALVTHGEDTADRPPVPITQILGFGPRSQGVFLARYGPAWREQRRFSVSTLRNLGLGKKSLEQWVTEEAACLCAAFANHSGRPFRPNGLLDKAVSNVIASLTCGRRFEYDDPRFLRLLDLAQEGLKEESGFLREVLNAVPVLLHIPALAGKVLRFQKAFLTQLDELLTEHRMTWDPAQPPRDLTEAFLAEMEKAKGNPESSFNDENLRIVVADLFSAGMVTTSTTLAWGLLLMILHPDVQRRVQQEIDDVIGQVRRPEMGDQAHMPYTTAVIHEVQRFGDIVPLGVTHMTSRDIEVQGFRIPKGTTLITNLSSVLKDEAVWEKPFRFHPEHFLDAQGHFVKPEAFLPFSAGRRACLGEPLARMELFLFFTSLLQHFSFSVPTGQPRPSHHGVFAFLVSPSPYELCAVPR
Data set [12] deals with T3, Cytochrome P450 2D6. Kind of data set: Inhibition of CYP2D6 under co-incubation conditions. The data set is classed as ADME. As to conditions: read-out: INH.
Data set [13] in a line: Drug level in ICR mouse brain at 30 mg/kg, po after 4 hrs. In kind it is ADME, organism-based. The arrangement: dose 30 mg/kg, route oral. The note with it: read-out: Drug uptake. The method in brief: as §1
In data set [14] the test system is Mus musculus. Kind of data set: Antihyperglycemic activity in STZ-induced type 2 diabetic model of ICR mouse assessed as reduction of non-fasting blood glucose level at 30 mg/kg, po qd for 2 days. In kind it is functional. The method in brief: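 Streptozotocin-diabetic ICR mice (STZ 80 mg/kg ip; blood glucose 250–500 mg/dL) received oral dosing at 30 mg/kg once daily. Non-fasting glucose was read daily before each dose. Data are mean ± SEM, n = 12/group, compared with vehicle (0) controls.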

The nature of data set [15]: Ratio of drug level in brain to plasma in ICR mouse. The data set is classed as ADME. As to conditions: read-out: BPR. The method in brief: as §1

pIC50, pKi: −log10 of the molar value.

Histamine H3 receptor (Homo sapiens, UniProt Q9Y5N1), sequence (Q9Y5N1 whole entry): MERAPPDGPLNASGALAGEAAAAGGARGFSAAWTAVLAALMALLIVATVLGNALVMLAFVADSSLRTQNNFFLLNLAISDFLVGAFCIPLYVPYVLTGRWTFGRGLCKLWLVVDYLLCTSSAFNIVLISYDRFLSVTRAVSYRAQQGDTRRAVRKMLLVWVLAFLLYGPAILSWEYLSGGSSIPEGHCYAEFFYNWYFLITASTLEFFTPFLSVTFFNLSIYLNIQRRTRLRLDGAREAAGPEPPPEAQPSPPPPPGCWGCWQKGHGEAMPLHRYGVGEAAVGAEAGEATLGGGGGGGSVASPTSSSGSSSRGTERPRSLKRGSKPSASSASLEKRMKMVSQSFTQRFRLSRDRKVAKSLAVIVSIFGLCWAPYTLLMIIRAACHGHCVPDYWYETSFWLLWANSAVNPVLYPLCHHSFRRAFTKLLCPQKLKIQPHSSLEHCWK
Histamine H3 receptor (Mus musculus, UniProt P58406), sequence (P58406 whole entry): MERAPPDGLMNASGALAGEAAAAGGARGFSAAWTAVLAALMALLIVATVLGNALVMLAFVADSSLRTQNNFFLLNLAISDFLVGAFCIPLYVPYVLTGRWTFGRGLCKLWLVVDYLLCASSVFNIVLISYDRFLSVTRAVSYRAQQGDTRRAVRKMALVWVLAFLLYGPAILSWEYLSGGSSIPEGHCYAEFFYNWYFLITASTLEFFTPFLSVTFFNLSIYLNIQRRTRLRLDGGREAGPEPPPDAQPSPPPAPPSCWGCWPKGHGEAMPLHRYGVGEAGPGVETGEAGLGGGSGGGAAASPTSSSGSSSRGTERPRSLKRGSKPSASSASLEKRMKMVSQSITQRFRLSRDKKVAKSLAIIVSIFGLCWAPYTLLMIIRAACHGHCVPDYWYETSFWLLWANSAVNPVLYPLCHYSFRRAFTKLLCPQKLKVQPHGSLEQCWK

On to `O=C1N(c2nnc(N3CCC(N4CCCCC4)CC3)s2)CCN1C1CCCC1`, for which the pKi was 7.47 on Histamine H3 receptor [1] and 7.28 at Histamine H3 receptor [2].
Taken in the same sequence, the figures for `c1ccc(C2CN(c3nnc(N4CCC(N5CCCCC5)CC4)s3)CCO2)nc1` (stereo in doubt; 5t) were 7.47 and 7.17.
The corresponding values for `O=C1CCCCN1c1nnc(N2CCC(N3CCCCC3)CC2)s1` are 6.92 and 6.92.
`FC1(F)CCN(c2nnc(N3CCC(N4CCCCC4)CC3)s2)CC1` yielded an AUC(0-t) at 6 h in data set [3] of 2490 ng·h/mL. Further, the values for the negative-log Ki (pKi) on Histamine H3 receptor [1] and on Histamine H3 receptor [2] were 7.82 and 7.74, respectively.
In the case of `FC1CCCN(c2nnc(N3CCC(N4CCCCC4)CC3)s2)C1` (stereo unspecified), the negative-log Ki (pKi) at Histamine H3 receptor [1] was 7.18; on Histamine H3 receptor [2], 7.25.
The corresponding values for `c1ccc(C2CCCN(c3nnc(N4CCC(N5CCCCC5)CC4)s3)C2)cc1` (stereo unspecified) are 7.12 and 6.96.
As to `O=C(Nc1nnc(N2CCC(N3CCCCC3)CC2)s1)NC1CCCC1`, the negative-log Ki (pKi) on Histamine H3 receptor [2] was 7.33.
With `OC1(c2ncccn2)CCCN(c2nnc(N3CCC(N4CCCCC4)CC3)s2)C1` (stereo unspecified), the pKi was 7.17 on Histamine H3 receptor [1] and 7.11 at Histamine H3 receptor [2].
The corresponding values for `c1cnc(C2CN(c3nnc(N4CCC(N5CCCCC5)CC4)s3)CCO2)cn1` (stereo unspecified) are 8.10 and 7.80.
Turning to `c1ccc(C2CN(c3nnc(N4CCC(N5CCCCC5)CC4)s3)CCO2)nc1` (single isomer, unassigned; enantiomer 2) [listing 1 of 2 here], in the data set on Mus musculus [4], the Activity entry was “Dose-dependent effect”.
Regarding `C1=C(c2ccccn2)CCCN1c1nnc(N2CCC(N3CCCCC3)CC2)s1`, the pIC50 at Cytochrome P450 2C9 [5], at Cytochrome P450 2C9 [7], on Cytochrome P450 3A4 [8], on Cytochrome P450 3A4 [9] and on Cytochrome P450 2D6 [12] was less than 4.70 throughout. The Activity in the data set on Mus musculus [6] was determined as 85%. On hERG (KCNH2), this compound yielded an inhibition at 10 µM of 54%. The peak level in data set [10] (Cmax) was 1470 ng/mL. In addition, the results for the negative-log Ki (pKi) at Histamine H3 receptor [1] and at Histamine H3 receptor [2] were 8.52 and 8.30, respectively. The INH on Cytochrome P450 2D6 [11] was more than 20 µM. For the same compound, in [13], the concentration at 4 h was determined as 1040 ng/g.
As for `c1ccc(C2CN(c3nnc(N4CCC(N5CCCCC5)CC4)s3)CCO2)nc1` (stereo in doubt; 5r), the values for the negative-log Ki (pKi) at Histamine H3 receptor [1] and at Histamine H3 receptor [2] were 8.30 and 7.96, respectively.
Taken in the same sequence, the figures for `COC1(c2ccccn2)CCCN(c2nnc(N3CCC(N4CCCCC4)CC3)s2)C1` (stereo unspecified) were 7.96 and 7.27.
The corresponding values for `OC1(c2ccccn2)CCCN(c2nnc(N3CCC(N4CCCCC4)CC3)s2)C1` (stereo unspecified) are 7.28 and 7.26.
As for `COC1CCCN(c2nnc(N3CCC(N4CCCCC4)CC3)s2)C1` (stereo unspecified), the negative-log Ki (pKi) was 7.43 on Histamine H3 receptor [1] and 7.34 at Histamine H3 receptor [2].
Taken in the same sequence, the figures for `C1=C(c2ncccn2)CN(c2nnc(N3CCC(N4CCCCC4)CC3)s2)CC1` were 7.85 and 7.36.
Take `FC1(c2ccccn2)CCCN(c2nnc(N3CCC(N4CCCCC4)CC3)s2)C1` (stereo unspecified): the Activity in the data set with Mus musculus [14] turned out to be 67.91 mg/dL; in the data set with Mus musculus [6] it was 92%. Also, the Kp in data set [15] is 0.227. Besides, the pIC50 on Cytochrome P450 2C9 [5], at Cytochrome P450 2C9 [7], at Cytochrome P450 3A4 [8], at Cytochrome P450 3A4 [9] and at Cytochrome P450 2D6 [12] was less than 4.70 each time. The inhibition at 10 µM at hERG (KCNH2) turned out to be 16%. This compound returned a Cmax in [10] of 2970 ng/mL. For the same compound, the negative-log Ki (pKi) was 8.40 at Histamine H3 receptor [1] and 8.15 on Histamine H3 receptor [2]. The compound also yielded an INH at Cytochrome P450 2D6 [11] of more than 20 µM. Also, the concentration at 4 h in data set [13] came to 674 ng/g.
Turning to `CC1CN(c2nnc(N3CCC(N4CCCCC4)CC3)s2)CC(C)O1` (stereo unspecified), the AUC(0-t) at 6 h in data set [3] turned out to be 4320 ng·h/mL. The pKi at Histamine H3 receptor [1] was 7.28; on Histamine H3 receptor [2], 7.46.
For the compound `C1=C(c2ccccn2)CN(c2nnc(N3CCC(N4CCCCC4)CC3)s2)CC1`, the negative-log Ki (pKi) is 7.92 at Histamine H3 receptor [1] and 7.31 on Histamine H3 receptor [2].
With `FC1(F)CCN(c2nnc(N3CCC(N4CCCCC4)CC3)s2)C1`, the AUC(0-t) at 6 h in data set [3] amounted to 545 ng·h/mL. The pKi on Histamine H3 receptor [1] and at Histamine H3 receptor [2] was 7.21 in each case.
Consider `OC1CCCN(c2nnc(N3CCC(N4CCCCC4)CC3)s2)C1` (stereo unspecified), for which the figures for the negative logarithm of the Ki (pKi) at Histamine H3 receptor [1] and on Histamine H3 receptor [2] were 7.34 and 7.17, respectively.
Consider `c1ccc(C2CN(c3nnc(N4CCC(N5CCCCC5)CC4)s3)CCO2)nc1` (single isomer, unassigned; enantiomer 2) [listing 2 of 2 here], for which the Activity in the data set on Mus musculus [14] came out at 104.5 mg/dL; with Mus musculus [6], 74%. Besides, the Kp in data set [15] stood at 0.016. The pIC50 on Cytochrome P450 2C9 [5], on Cytochrome P450 2C9 [7], on Cytochrome P450 3A4 [8], on Cytochrome P450 3A4 [9] and on Cytochrome P450 2D6 [12] was less than 4.70 throughout. This compound also gave an inhibition at 10 µM on hERG (KCNH2) of 26%. This compound also yielded a Cmax in data set [10] of 1500 ng/mL. Besides, the pKi at Histamine H3 receptor [1] is 8.52; on Histamine H3 receptor [2], 8.40. Further, at Cytochrome P450 2D6 [11], the INH was more than 20 µM. Besides, in [13], the concentration at 4 h is 24 ng/g.
`O=C1N(c2ccccc2)CCCN1c1nnc(N2CCC(N3CCCCC3)CC2)s1`: the results for the negative-log Ki (pKi) at Histamine H3 receptor [1] and on Histamine H3 receptor [2] were 7.52 and 7.49, respectively.

The values above are taken from ChEMBL document CHEMBL2046373, “Discovery of a potent thiadiazole class of histamine h3 receptor antagonist for the treatment of diabetes” (ACS Med Chem Lett, 2012).
